bovine MsrA act – bovine MsrA enzyme activators, primary screen, biochemical, absorbance, HTS; Methionine sulfoxide reductase A (Bos taurus); activation, % at 10.6 µM; actives 0.3% (n = 360,000); purified bovine MsrA, absorbance read-out; in the data active means activation above about 7.5%;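 further: 0% = vehicle and 100% = reference activator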
m5-HT2A agonist – mouse Htr2a agonists via beta-arrestin recruitment, primary screen, cell-based, luminescence; 5-hydroxytryptamine receptor 2A (Mus musculus), P35363; CHO-K1 mHTR2A beta-arrestin complementation; percent of 30 µM serotonin response; activation, % at 7.6 µM; actives 0.66% (n = 360,000);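 active means activation above a run cutoff, the mean activation of all tested compounds plus 3 SD, cut at about 14% in these data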;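 further: 0% = plate median of compound wells and 100% = 30 µM serotonin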
MsrA inhibitor – bovine MsrA enzyme inhibitors, primary screen, biochemical, absorbance, HTS; AID 651718, 2012; Methionine sulfoxide reductase A (Bos taurus); actives 0.75% (n = 360,000); purified bovine MsrA, absorbance read-out; inhibition, % at 15.5 µM; in the data active means inhibition above about 4.5%;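 further: 0% = vehicle wells with enzyme and 100% = reference inhibitor wells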
AI-2 QS modul – Vibrio harveyi AI-2 quorum sensing modulators, primary screen, JMH597 strain, luminescence/OD600 ratio | Vibrio harveyi JMH597 AI-2 luminescence/OD600 ratio, 9 h; active compounds read low; strain lacks LuxN and CqsS sensors; 0 = neutral-control median | activity change, % at 7.5 µM | actives 0.4% (n = 300,000); in the data active means activity change below about -75%, passing the limit was not always enough;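 further: luminescence divided by OD600 gain over 9 h not by final OD600 alone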
AHR act – AHR activators, primary screen, cell-based, luminescence, luciferase reporter, human; AHR-responsive luciferase reporter cells; Aryl hydrocarbon receptor (Homo sapiens), P35869; activation, % at 5 µM; actives 2.5% (n = 320,000); in the data active means activation above about 47%;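 further: 0% = vehicle wells and 100% = reference agonist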
TbMetRS inhib – T. brucei MetRS inhibitors, primary screen, biochemical, luminescence. methionyl-tRNA synthetase (Trypanosoma brucei brucei). purified T. brucei MetRS, ATP depletion, Kinase-Glo luminescence. inhibition, % at 11.9 µM. actives 0.4% (n = 360,000). AID 624268, 2012;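 active means inhibition above a per-plate cutoff of the control wells' mean inhibition plus 3 SD, cut at about 5.5% in these data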;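 further: 0% = DMSO wells median and 100% = median of wells with control inhibitor compound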
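Dosing: 11.9 µM single point; system: parasite MetRS enzyme; technique: luminescence of leftover ATP; times: 15 min enzyme-compound preincubation, 2 h reaction, 10 min detection, 25 °C; replicates: each compound tested once; read-out basis: percent inhibition relative to median high and low control wells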
Tb MetRS conf – T. brucei MetRS inhibitors, confirmation, biochemical, luminescence; shares compounds with TbMetRS inhib; T. brucei MetRS enzyme, luminescence (ATP depletion); inhibition, % at 11.9 µM; actives 93% (n = 1,400); in the data active means inhibition above about 7%
Jurkat tox – Jurkat T cell cytotoxicity, cytotoxicity control for T. brucei MetRS inhibitor project, luminescence, high throughput; shares compounds with TbMetRS inhib; Jurkat cells viability, ATP luminescence; inhibition, % at 8.3 µM; actives 12% (n = 1,400); AID 624413, 2012; in the data active means inhibition above about 15%;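 further: 0% = vehicle and 100% = reference inhibitor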
Tb MetRS inh FP – T. brucei MetRS inhibitors, orthogonal assay for T. brucei MetRS inhibitor project, biochemical, fluorescence polarization; shares compounds with TbMetRS inhib; purified T. brucei MetRS; inhibition, % at 11.9 µM; actives 44% (n = 1,400); AID 651607, 2012; in the data active means inhibition above about 17%;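 further: 0% = vehicle wells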
* marks the source's active call; other numbers are inactive results; · = not tested or not shown. Only some compounds are listed: those with a hit (about 4.4% of all), similar ones and a draw of the others.

SMILES	bovine MsrA act	m5-HT2A agonist	MsrA inhibitor	AI-2 QS modul	AHR act	TbMetRS inhib	Tb MetRS conf	Jurkat tox	Tb MetRS inh FP
CCOc1ccccc1NS(=O)(=O)c1c(C)[nH]c(C)c1C(=O)N1CCCCC1	-2	-6	1	-2	2	35*	57*	-5	27*
NC(=O)c1ccc(Cn2c(C(=O)c3ccc(Cl)cc3)c3ccccc3[n+]2[O-])cc1	-7	-1	0	·	15	0	·	·	·
Cc1ccc(S(=O)(=O)N2CCN(Cc3nc4ccccc4[nH]3)CC2)cc1C	1	-9	1	6	4	5.8*	17*	0	5
FC(F)(F)c1cccc(CNC(=S)Nc2ccccc2)c1	-9	-1	0	8	-4	15*	29*	1	9
O=C(COC(=O)CCCSc1nc2ccccc2[nH]1)Nc1ccc(Cl)cc1	-3	-6	1	45	9	13*	21*	1	13
CCn1cnc2cc(NS(=O)(=O)c3ccc(C)cc3)ccc21	-2	-1	0	-3	1	-1	·	·	·
CC(=O)C(Cc1ccccc1)NC(=O)CN1CCc2ccccc2C1 (centres undefined)	-10	-4	1	-5	2	-1	·	·	·
COC(=O)c1ccc(NC(=O)CSc2nnc(-c3cccnc3)o2)cc1	-2	0	1	1	0	0	·	·	·
Cc1ccc(/C=N/Nc2cc(C)nc(NCc3ccccc3)n2)cc1	3	-10	1	-31	17	-1	·	·	·
COCCNC(=O)CSc1ccc(-c2nc3ccccc3[nH]2)cn1	-4	5	3	12	6	11*	19*	2	0
Cc1noc(C)c1NC(=O)N(C)C[C@H]1Oc2ccc(NC(=O)Cc3ccccc3)cc2C(=O)N([C@H](C)CO)C[C@@H]1C	-4	0	1	·	-2	-1	·	·	·
O=C(C1=C[C@@H](c2ccc(Br)cc2)C[C@@H](OCCCCO)O1)N1CCN(Cc2ccc3c(c2)OCO3)CC1	-1	6	3	1	6	9.0*	31*	5	9
C[C@H]1NS(=O)(=O)c2cccc(Cl)c2O[C@@H]1c1ccccc1	·	·	0	·	·	·	·	·	·
COc1ccc(OCC(O)CN2CCc3ccccc3C2)cc1 (centres undefined)	-3	-6	0	16	1	0	·	·	·
COc1ccc(Cc2n[nH]c(=S)n2NC(=O)Nc2ccc(Cl)c(Cl)c2)cc1	0	-5	-2	-24	2	37*	50*	8	32*
Cc1[nH]c2ccccc2c1C(=O)C(=O)N1CC=C(c2ccccc2)CC1	-2	-1	1	27	13	9.1*	13*	10	1
NC1=NC(=O)C(=Cc2ccccc2)S1	-11	2	4	·	·	0	·	·	·
O=C(Nc1nc2ccccc2[nH]1)c1cccc(S(=O)(=O)N2CCOCC2)c1	-1	1	1	43	13	0	·	·	·
Cn1c(CCCOc2ccc(Cl)cc2Cl)nnc1SCC(=O)Nc1cccc(F)c1	-2	3	-1	8	1	6.8*	34*	-5	41*

High-throughput results (PubChem BioAssay)
